# KCNQ1 block = inhibitors of human KCNQ1 channel, primary screen, cell-based, thallium flux, high-throughput | AID 2642, 2010 | Potassium voltage-gated channel subfamily KQT member 1 (Homo sapiens), P51787 | B-score at 10 µM | CHO-K1 KCNQ1, FluxOR thallium flux fluorescence; hits give high values | 310,000 compounds, 1.3% hits;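 active means compounds whose thallium flux B-score, printed positive for inhibition, exceeds three library SD while starting fluorescence stays within three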;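 further: channel opened by potassium depolarization with thallium stimulus after 20 min compound exposure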
# hERG rescue = hERG rescue from dofetilide block, primary screen, cell-based, CHO-hERG, FluxOR thallium flux, dofetilide IC70. Voltage-gated inwardly rectifying potassium channel KCNH2 (Homo sapiens), Q12809. dofetilide IC70 present. activation (rescue from dofetilide block), less the hit threshold, % at 10 µM. 310,000 compounds, 0.51% hits;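 active means activation above the mean of controls blocked by dofetilide plus 5 SD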;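 further: thallium influx through hERG after potassium depolarization seen as dye fluorescence rise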
# KCNK9 block = KCNK9 potassium channel inhibitors, primary screen, HEK293 cells, thallium flux; AID 488922, 2010; FluxOR thallium flux fluorescence; hits give low values; B-score at 10 µM; 310,000 compounds, 1.2% hits; Potassium channel subfamily K member 9 (Homo sapiens), Q9NPC2;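 active means ratio B-score over 3 SD below the library mean, with starting fluorescence within 5 SD of its mean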;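 further: negative B-score means less thallium flux so channel inhibition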
# KCNQ1 pot = potentiators or activators of KCNQ1 channel, primary screen, cell-based, thallium flux, high-throughput; 310,000 compounds, 0.35% hits; B-score at 10 µM; AID 2648, 2010; CHO-K1 KCNQ1, thallium flux FluxOR fluorescence; hits give high values; Potassium voltage-gated channel subfamily KQT member 1 (Homo sapiens), P51787;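 active means fluorescence ratio B-score, a plate-corrected score, at least three library SD, with initial intensity B-score within 5 SD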
#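 assay system = KCNQ1-transfected CHO-K1 cells | medium = assay buffer with matched DMSO | probe or stimulus = depolarizing K+/Tl+ stimulus, K2SO4 and Tl2SO4 each 12.5 mM in 5x stock | dosing = single dose | incubation = dye 90 min, compound 20 min, room temperature | detection = kinetic FluxOR fluorescence, 10 s baseline plus 110 s post-stimulus | evaluation = ratio B score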
# KCNK3 block = human KCNK3 channel inhibitors, primary screen, CHO cells, FluxOR thallium flux, B-score. Potassium channel subfamily K member 3 (Homo sapiens), O14649. FluxOR fluorescence; hits give low values. B-score at 10 µM. 340,000 compounds, 0.84% hits;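 active means B-score under library mean minus 4 SD, starting fluorescence ratio at most library mean plus 5 SD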;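 further: more negative B-score means stronger inhibition of thallium flux through KCNK3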
# Kir21 inh = inhibitors of mouse Kir2.1 inward-rectifier potassium channel; B-score at 10 µM; Inward rectifier potassium channel 2 (Mus musculus), P35561; AID 1672, 2009; 310,000 compounds, 0.85% hits; HEK293-Kir2.1, FluxOR thallium flux fluorescence; hits give low values;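 active means fluorescence ratio B-score at or below minus 3 SD of library scores, with starting-brightness B-score within 2 SD, cut at about -4.2 in these data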;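 further: channel flux triggered by added potassium and thallium sulfate stimulus; B-score of peak minus minimum fluorescence over baseline after thallium stimulus; more negative B-score means stronger Kir2.1 block with less thallium influx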
# KCNK3 inh conf = retest of human KCNK3 channel inhibitors, confirmation, CHO cells, FluxOR thallium flux, triplicate | AID 651638, 2012 | shares compounds with KCNK3 block | 2,400 compounds, 99% hits | FluxOR fluorescence; 0% buffer, 100% carvedilol maximal block | ratio percent of control, % at 10 µM;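 active means ratio percent of control, averaged over triplicates, above buffer control mean plus 5 SD, cut at about 64% in these data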;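 further: ratio is the fluorescence rise from min to max over baseline after thallium stimulus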
# KCNK3 uninduced = thallium flux inhibition in non-induced cells, primary screen, counter-screen for KCNK3 inhibitor project, cell-based, non-induced KCNK3 line, FluxOR thallium, triplicate; shares compounds with KCNK3 block; non-induced KCNK3 parental cells; hits give low values; thallium flux ratio (lower = more inhibition) at 10 µM; 2,400 compounds, 40% hits; AID 651747, 2012;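 active means thallium flux ratio, averaged over three wells, more than 5 SD below the buffer control mean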;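 further: host cells are CHO cells without KCNK3 induction; ratio is peak minus trough fluorescence over baseline then normalized to buffer controls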
# Starred values were filed as active, the others as inactive; i = inactive; / = not tested or not shown. Hits are enriched below; roughly 3.8% of the tested compounds scored in any of these assays.
SMILES,KCNQ1 block,hERG rescue,KCNK9 block,KCNQ1 pot,KCNK3 block,Kir21 inh,KCNK3 inh conf,KCNK3 uninduced
Cc1cccc2c1-c1sc(C(=O)N3CCc4ccccc4C3)cc1CO2,i,-7,i,i,-8.7*,0.57,87*,0.14*
c1ccc(CN2CCN(c3nc4ccccc4c4ccccc34)CC2)cc1,i,-11,i,i,-11*,1.1,98*,i
CCOC(=O)/C(C#N)=C/c1cc(C)n(-c2ccc(C)cc2)c1C,i,-4,i,i,-9.6*,-0.21,110*,i
Cc1ccc(OCCOC(=O)c2c(-c3ccccc3)noc2C)cc1,i,-10,-6.7*,i,-8.8*,-0.25,101*,i
CC1CCN(C(CNS(=O)(=O)c2ccccc2)c2ccccc2)CC1 (configuration not stated),/,/,/,/,-13*,/,61*,i
Cc1cc(C)c(C)c(S(=O)(=O)NCc2ccc(C(=O)N3CCCC3)cc2)c1C,i,-2,i,i,i,-0.01,/,/
COc1ccccc1NC(=O)c1ccc(COc2ccccc2OC)cc1,i,-8,i,i,-8.8*,-0.02,103*,i
CCCOc1ccc(/C=C2/C(=O)ON=C2C)cc1OCC,i,-2,i,i,i,-0.21,/,/
COc1ccc(C2CC(=O)C=C(NCCC(C)C)C2)cc1 (configuration not stated),i,-15,i,i,-22*,1.6,111*,i
Clc1ccccc1-c1nc(-c2ccc(Br)o2)no1,i,-2,i,i,-10*,0.48,123*,0.15*
CCOC(=O)c1cnc2ccc(C)cc2c1NCCN1CCOCC1,i,-2,i,i,-8.8*,-0.03,100*,i
Cc1ccccc1-n1c(SC(C)C(N)=O)nnc1-c1cccnc1 (configuration not stated),i,-6,i,i,i,0.7,/,/
CCN(c1ccccc1)S(=O)(=O)c1ccc(C(=O)Nc2cccc(NC(C)=O)c2)cc1,/,/,/,/,i,/,/,/
O=C(c1ccc(-c2ccccc2)cc1)C1CCCN(Cc2ccncc2)C1 (configuration not stated),i,-24,i,i,-10*,0.02,129*,i
Cc1sc2ncnc(N3CCC(C(=O)Nc4ccc(OC(F)F)c(Cl)c4)CC3)c2c1C,/,/,/,/,-13*,/,142*,0.14*
Cc1ccc(-c2cc(-c3ccccc3)nc(Cl)n2)cc1,i,-7,i,i,-11*,1,130*,0.11*
O=C(c1ccc(NS(=O)(=O)c2ccc(F)cc2)cc1)N1CCN(c2ccccc2O)CC1,i,-10,i,i,i,-0.09,/,/
CCn1c(/C=C/c2ccccc2)nc2ccccc21,i,-13,i,i,i,-0.95,/,/
Cc1c(C)n2c3c(cccc13)CC2,i,-12,i,i,i,-0.98,/,/
